The record followed here is ChEMBL document CHEMBL5126600, “Discovery of the First-in-Class G9a/GLP Covalent Inhibitors” (J Med Chem, 2022).

Assay [1] has as its target Histone-lysine N-methyltransferase SUV39H1 (Homo sapiens) (UniProt O43463). Put plainly: Inhibition of N-terminal fusion protein with C-terminal His-tagged SUV39H1 (44 to 412 residues) (unknown origin) expressed in Escherichia coli at 1 uM using 3H-SAM as a substrate relative to control. The method, boiled down:
(§1)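 Contracted 3H-SAM methyl-transfer scintillation proximity assay against a panel of methyltransferases; compound tested at 1 μM in duplicate; inhibition expressed as percent of control enzyme activity.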

In assay [2] the target is Histone-lysine N-methyltransferase EHMT1 (Homo sapiens) (UniProt Q9H9B1). The assay can be described thus: Inhibition of human GLP (982 to 1266 residues) using H3 peptide as substrate in presence of SAM cofactor by scintillation counting method. Conditions: time 5-45 min, TDE = time-dependent effect. The method, boiled down: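 Contracted scintillation proximity assay following 3H-methyl transfer from SAM (1 μM) to H3 peptide (0.05 μM) by G9a or GLP (5 nM each), with preincubation times of 5, 15 or 45 min; four replicates.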

Assay [3] has as its target T1, Histone-lysine N-methyltransferase EHMT1 (Homo sapiens, UniProt Q9H9B1).
T1 sequence (Q9H9B1 whole entry): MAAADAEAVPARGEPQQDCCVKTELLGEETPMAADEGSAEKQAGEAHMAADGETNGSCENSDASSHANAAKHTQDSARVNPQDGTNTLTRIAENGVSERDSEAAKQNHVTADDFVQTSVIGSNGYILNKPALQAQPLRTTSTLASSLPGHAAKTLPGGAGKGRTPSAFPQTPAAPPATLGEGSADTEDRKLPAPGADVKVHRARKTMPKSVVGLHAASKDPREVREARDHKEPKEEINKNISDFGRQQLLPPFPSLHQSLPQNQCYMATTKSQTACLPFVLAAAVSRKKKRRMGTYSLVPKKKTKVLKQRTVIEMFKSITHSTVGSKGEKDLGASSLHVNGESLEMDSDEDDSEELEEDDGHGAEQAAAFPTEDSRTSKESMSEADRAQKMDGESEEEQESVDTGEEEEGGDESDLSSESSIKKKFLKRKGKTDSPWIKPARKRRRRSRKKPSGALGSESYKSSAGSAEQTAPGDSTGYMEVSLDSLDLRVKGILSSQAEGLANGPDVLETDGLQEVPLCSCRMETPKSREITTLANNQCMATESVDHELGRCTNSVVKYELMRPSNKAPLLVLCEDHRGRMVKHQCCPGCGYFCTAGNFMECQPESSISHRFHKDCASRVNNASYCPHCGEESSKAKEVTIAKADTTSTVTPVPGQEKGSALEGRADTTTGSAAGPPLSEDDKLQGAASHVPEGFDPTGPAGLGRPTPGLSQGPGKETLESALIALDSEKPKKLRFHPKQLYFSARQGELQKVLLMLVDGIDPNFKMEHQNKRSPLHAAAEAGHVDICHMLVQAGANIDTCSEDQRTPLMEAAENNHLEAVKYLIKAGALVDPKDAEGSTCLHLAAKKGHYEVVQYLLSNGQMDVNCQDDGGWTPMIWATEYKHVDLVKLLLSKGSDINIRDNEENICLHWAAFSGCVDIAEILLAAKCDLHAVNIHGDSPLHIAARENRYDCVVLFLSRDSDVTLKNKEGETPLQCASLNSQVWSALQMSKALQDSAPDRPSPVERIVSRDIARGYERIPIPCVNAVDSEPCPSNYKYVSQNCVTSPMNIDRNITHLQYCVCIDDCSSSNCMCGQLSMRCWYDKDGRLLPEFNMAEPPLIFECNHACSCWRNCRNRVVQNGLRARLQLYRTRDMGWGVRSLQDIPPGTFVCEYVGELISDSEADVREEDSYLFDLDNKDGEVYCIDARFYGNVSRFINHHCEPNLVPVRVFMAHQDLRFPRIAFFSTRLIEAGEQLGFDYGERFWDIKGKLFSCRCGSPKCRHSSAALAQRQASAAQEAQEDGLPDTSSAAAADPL
Put plainly: Binding affinity to human GLP (982 to 1266 residues) assessed as dissociation constant by isothermal titration calorimetry method. The method, boiled down: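 ITC at 25 °C in 50 mM Tris-HCl pH 7.5, 150 mM NaCl, 1% DMSO; 500 μM compound in syringe titrated into 50 μM G9a or GLP catalytic domain in cell (initial 0.4 μL injection then 13 injections), stirring 750 rpm; run time about 50 min; single binding site fit; mean ± SD of two independent measurements.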

The subject of a further assay is K562. The assay can be described thus: Down regulation of H3K9 dimethylation in human K562 cells at 0.2 to 5 uM incubated for 48 hrs by Western blot analysis. Particulars: dose 0.2-5 µM. The assay is classed as functional, cell-based. (In western blotting, separated proteins are transferred to a membrane and probed.)
The target of assay [4] is Protein arginine N-methyltransferase 7 (Homo sapiens) (UniProt Q9NVM4). Put plainly: Inhibition of N-terminal His-tagged full-length recombinant human PRMT7 (2 to 692 residues) expressed in baculovirus expression system at 1 uM using 3H-SAM as a substrate relative to control. The method, boiled down:
as §1

Assay [5] deals with Histone-lysine N-methyltransferase EHMT1 (Homo sapiens) (UniProt Q9H9B1). Put plainly: Inhibition of human GLP (982 to 1266 residues) assessed as covalent modification by measuring GLP adduct formation by mass spectrometry. Particulars: time <= 120.0 min, TDE = time-dependent effect. The method, boiled down:
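Purified G9a or GLP catalytic domain (5 μM) in 50 mM Tris-HCl pH 7.5, 150 mM NaCl incubated with 50 μM compound or DMSO at room temperature (1 h, or 30 and 60 min in time course); intact mass by ESI LC/MS-TOF; adduct % = adduct/(protein + adduct) × 100.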

Assay [6] concerns the target Histone-lysine N-methyltransferase, H3 lysine-36 specific (Homo sapiens) (UniProt Q96L73). Put plainly: Inhibition of N-terminal His-tagged NSD1 (1538 to 2696 residues) (unknown origin) expressed in baculovirus expression system at 1 uM using 3H-SAM as a substrate relative to control. The method, boiled down: as §1

SMILES strings stand for the structures. Activity calls are given as the source filed them. The rule behind the calls is not given here.

The term inhibition denotes the drop in the measured response relative to a control, in per cent. One may read the Kd as the constant that tells how readily two partners part at equilibrium.

Histone-lysine N-methyltransferase SUV39H1 (Homo sapiens), sequence (O43463 whole entry, the tested form may be a part): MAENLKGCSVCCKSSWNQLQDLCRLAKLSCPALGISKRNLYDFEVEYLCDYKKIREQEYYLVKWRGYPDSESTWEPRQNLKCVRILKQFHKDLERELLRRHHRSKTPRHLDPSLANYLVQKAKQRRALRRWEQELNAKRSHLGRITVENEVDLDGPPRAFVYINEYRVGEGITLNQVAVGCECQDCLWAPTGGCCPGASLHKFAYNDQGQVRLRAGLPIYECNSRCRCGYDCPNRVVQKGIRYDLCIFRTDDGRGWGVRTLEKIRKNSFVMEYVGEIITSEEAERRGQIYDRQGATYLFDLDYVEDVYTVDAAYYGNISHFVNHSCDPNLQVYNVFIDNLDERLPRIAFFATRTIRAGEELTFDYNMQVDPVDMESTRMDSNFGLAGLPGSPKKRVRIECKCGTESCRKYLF
Protein arginine N-methyltransferase 7 (Homo sapiens), sequence (Q9NVM4 whole entry, the tested form may be a part): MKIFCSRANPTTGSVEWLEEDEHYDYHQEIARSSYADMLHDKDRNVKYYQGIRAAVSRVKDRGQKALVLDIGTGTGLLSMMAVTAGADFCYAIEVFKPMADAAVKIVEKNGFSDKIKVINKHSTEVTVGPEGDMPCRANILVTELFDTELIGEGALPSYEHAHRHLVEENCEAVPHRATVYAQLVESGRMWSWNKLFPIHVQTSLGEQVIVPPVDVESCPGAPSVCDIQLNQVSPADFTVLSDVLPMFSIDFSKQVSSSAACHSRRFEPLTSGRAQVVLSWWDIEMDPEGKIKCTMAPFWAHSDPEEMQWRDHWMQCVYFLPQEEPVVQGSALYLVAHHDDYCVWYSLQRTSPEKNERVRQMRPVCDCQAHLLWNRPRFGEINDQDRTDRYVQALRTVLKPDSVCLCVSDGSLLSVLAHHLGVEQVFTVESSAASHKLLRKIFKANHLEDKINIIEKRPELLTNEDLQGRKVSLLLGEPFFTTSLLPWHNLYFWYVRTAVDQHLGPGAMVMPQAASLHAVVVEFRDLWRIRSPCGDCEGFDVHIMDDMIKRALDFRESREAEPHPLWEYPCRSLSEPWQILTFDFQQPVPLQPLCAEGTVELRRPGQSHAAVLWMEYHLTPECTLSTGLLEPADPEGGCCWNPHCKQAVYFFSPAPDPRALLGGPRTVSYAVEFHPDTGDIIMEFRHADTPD
Histone-lysine N-methyltransferase, H3 lysine-36 specific (Homo sapiens), sequence (Q96L73 whole entry, the tested form may be a part): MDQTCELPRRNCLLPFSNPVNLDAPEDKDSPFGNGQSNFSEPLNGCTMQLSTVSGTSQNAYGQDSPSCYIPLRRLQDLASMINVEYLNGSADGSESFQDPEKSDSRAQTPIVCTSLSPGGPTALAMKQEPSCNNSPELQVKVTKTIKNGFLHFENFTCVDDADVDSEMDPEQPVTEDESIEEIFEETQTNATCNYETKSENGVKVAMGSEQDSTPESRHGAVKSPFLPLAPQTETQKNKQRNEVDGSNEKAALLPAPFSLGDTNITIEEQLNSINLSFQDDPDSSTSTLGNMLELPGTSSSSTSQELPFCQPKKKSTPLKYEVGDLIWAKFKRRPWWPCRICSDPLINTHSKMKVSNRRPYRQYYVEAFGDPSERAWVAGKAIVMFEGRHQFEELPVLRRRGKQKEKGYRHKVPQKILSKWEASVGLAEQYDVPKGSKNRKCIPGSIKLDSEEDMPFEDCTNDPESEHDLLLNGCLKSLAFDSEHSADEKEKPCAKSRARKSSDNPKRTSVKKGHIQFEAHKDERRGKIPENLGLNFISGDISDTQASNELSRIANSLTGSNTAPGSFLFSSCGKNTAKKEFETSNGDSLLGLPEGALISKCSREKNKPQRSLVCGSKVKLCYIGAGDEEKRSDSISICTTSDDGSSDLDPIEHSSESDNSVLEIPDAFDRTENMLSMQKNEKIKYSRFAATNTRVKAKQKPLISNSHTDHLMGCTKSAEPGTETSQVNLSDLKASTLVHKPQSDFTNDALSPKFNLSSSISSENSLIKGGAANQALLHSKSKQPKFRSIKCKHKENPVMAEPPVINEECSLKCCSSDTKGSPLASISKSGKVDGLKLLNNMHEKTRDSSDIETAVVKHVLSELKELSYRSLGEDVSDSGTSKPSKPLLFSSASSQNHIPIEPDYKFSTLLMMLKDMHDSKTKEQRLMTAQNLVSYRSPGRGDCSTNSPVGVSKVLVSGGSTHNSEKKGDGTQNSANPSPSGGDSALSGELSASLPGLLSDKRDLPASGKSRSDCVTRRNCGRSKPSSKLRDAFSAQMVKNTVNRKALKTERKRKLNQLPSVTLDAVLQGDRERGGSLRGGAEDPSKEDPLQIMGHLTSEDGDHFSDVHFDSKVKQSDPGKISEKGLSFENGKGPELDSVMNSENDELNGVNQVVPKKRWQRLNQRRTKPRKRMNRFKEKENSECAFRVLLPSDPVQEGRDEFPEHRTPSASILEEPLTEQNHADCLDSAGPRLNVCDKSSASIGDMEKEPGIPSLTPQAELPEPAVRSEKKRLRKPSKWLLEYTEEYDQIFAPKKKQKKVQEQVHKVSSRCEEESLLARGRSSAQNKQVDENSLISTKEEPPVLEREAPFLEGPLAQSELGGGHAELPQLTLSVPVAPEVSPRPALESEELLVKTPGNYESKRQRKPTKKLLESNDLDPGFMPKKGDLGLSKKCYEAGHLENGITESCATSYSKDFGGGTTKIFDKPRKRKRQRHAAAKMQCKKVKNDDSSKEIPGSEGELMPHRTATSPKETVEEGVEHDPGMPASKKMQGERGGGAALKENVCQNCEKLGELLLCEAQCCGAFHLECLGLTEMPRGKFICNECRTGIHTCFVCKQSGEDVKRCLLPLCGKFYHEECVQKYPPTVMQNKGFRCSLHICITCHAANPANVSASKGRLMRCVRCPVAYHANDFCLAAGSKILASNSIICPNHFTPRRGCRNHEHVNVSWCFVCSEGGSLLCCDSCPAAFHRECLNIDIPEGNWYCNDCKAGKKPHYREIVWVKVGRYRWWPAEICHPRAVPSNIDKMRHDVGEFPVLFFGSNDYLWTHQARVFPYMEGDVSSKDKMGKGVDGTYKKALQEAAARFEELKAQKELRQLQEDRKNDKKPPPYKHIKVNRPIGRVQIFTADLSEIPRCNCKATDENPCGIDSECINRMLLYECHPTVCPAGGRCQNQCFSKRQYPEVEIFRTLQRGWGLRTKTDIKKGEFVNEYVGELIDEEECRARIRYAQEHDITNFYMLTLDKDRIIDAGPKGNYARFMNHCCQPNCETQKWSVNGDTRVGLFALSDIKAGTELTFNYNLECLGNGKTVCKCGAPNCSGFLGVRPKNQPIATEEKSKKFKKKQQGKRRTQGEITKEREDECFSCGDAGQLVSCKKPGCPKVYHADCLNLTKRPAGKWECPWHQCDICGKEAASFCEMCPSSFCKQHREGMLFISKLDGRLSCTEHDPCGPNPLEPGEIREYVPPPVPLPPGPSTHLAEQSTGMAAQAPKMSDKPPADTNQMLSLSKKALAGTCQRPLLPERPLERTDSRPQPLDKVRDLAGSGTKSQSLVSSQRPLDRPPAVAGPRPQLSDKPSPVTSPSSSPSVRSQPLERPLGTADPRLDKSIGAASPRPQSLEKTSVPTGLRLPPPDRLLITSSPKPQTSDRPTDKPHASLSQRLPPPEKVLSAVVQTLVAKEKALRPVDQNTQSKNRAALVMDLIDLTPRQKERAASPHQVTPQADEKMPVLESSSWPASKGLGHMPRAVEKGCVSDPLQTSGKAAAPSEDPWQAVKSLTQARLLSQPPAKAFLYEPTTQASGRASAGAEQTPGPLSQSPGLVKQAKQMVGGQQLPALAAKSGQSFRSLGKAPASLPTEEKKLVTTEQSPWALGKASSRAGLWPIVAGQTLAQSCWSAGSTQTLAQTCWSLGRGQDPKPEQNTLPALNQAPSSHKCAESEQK

With `C=CC(=O)Nc1cc(NC2CCN(C(C)C)CC2)c2cc(OC)c(OCCCN3CCCC3)cc2n1`, the inhibition in assay [1] was below 50%; in assay [2], “Tde”; in assay [4] it was below 50%; in assay [5], “Tde”; in assay [6], below 50%. The Kd in assay [3] was found to be 0.046 µM. Further, the result with K562 was Active.
